ChEMBL document CHEMBL6078712, “Triterpenoid phthalimides as selective anti-cancer agents targeting mitochondrial apoptosis” (Eur J Med Chem, 2025)
Activity calls are given as the source filed them. No cut-off for these calls is given here.

Columns and labels:
CCRF-CEM [1] = assay: Induction of apoptosis in human CCRF-CEM cells assessed as upregulation of BIM expression at 1 to 5 times IC50 incubated for 24 hrs by Western blotting analysis; type: functional, cell-based
How it was run: (§1)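 30 µg protein per lane on SDS-PAGE, transferred to nitrocellulose, blocked in 5 % BSA/TBS-Tween. Primary antibodies overnight at 4 °C (Akt, P-Akt Ser473, STAT-3, caspase-3, PARP, cyclin D, cyclin A, Bcl-xL, Bak, Bid, Bim), then HRP secondary and ECL detection. GAPDH as loading control.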

CCRF-CEM [2] = assay: Induction of cell cycle arrest in human CCRF-CEM cells assessed as downregulation of Cyclin D expression at 5 times IC50 incubated for 24 hrs by Western blotting analysis; type: functional, cell-based; how it was run: as §1
CCRF-CEM [3] = assay: Induction of cell cycle arrest in human CCRF-CEM cells assessed as downregulation of total AKT expression at 5 times IC50 incubated for 24 hrs by Western blotting analysis; type: functional, cell-based; how it was run: as §1
CCRF-CEM [4] = assay: Induction of apoptosis in human CCRF-CEM cells assessed as late apoptotic cells at 5 times IC50 incubated for 24 hrs by Annexin V-FITC and PI staining based flow cytometric analysis (reference value: 0.4 %); type: functional
How it was run: (§2)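 Washed in Ca2+-containing binding buffer, then stained 15 min at room temperature in the dark with Annexin V-FITC and propidium iodide (PI at half the kit-recommended level). Read at once by flow cytometry with a 488 nm laser, ≥10,000 cells. Debris excluded; quadrants viable, early apoptotic, late apoptotic/necrotic, necrotic. Three independent experiments.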

[5] = Stability in human plasma assessed as compound remaining at 2 uM incubated for 120 mins by RF-MS analysis; type: ADME, cell-free; settings: read-out: Stability
How it was run: (§3)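 Human plasma stability, plasma protein binding and liver microsome stability, each run in triplicate. Error deviations below 10 %.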

CCRF-CEM [6] = assay: Induction of apoptosis in human CCRF-CEM cells assessed as late apoptotic cells at 1 times IC50 incubated for 24 hrs by Annexin V-FITC and PI staining based flow cytometric analysis (reference value: 0.4 %); type: functional; how it was run: as §2
Mitochondrial membrane [7] = assay: Induction of mitochondrial membrane potential depolarization in human CCRF-CEM cells assessed as fold increase in fluorescence intensity incubated for 24 hrs by JC-1 staining based flow cytometry; type: cell membranes
[8] = Stability in human plasma assessed as compound remaining at 2 uM incubated for 60 mins by RF-MS analysis; type: ADME, cell-free; settings: read-out: Stability; how it was run: as §3
CCRF-CEM [9] = assay: Induction of apoptosis in human CCRF-CEM cells assessed as necrotic cells at 1 times IC50 incubated for 24 hrs by Annexin V-FITC and PI staining based flow cytometric analysis (reference value: 0.4 %); type: functional; how it was run: as §2
CCRF-CEM [10] = assay: Induction of apoptosis in human CCRF-CEM cells assessed as upregulation of BID expression at 1 to 5 times IC50 incubated for 24 hrs by Western blotting analysis; type: functional, cell-based; how it was run: as §1
[11] = Stability in human plasma assessed as compound remaining at 2 uM incubated for 15 mins by RF-MS analysis; type: ADME, cell-free; settings: read-out: Stability; how it was run: as §3
[12] = Cytotoxicity against human BJ cells assessed as inhibition of cell growth incubated for 72 hrs by MTS assay; type: toxicity, cell-based
How it was run: (§4)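 MTS assay on eight human cancer lines and two non-tumour fibroblast lines. IC50 is the concentration that inhibits cell growth by 50 %. SD typically up to 15 % of the mean.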

[13] = Metabolic stability in human liver microsomes assessed as parent compound remaining at 2 uM incubated for 15 mins in presence of NADPH by RF-MS analysis; type: ADME, Microsome; settings: read-out: Stability; how it was run: as §3
CCRF-CEM [14] = assay: Induction of cell cycle arrest in human CCRF-CEM cells assessed as increase in accumulation of G0/G1 phase at 5 times IC50 incubated for 24 hrs by RNase/PI staining based flow cytometry; type: functional
How it was run: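 Propidium iodide staining and flow cytometry with a 488 nm laser, ≥10,000 intact cells. Phase proportions compared with untreated cells; SEM of three independent experiments.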

CCRF-CEM [15] = assay: Inhibition of RNA synthesis in human CCRF-CEM cells at 1 times IC50 incubated for 24 hrs by BrU incorporation based flow cytometry; type: functional
How it was run: (§5)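 Fixed in 1 % paraformaldehyde/0.05 % NP-40 (15 min at room temperature, then 4 °C overnight). Stained with cross-reacting anti-BrdU plus FITC secondary (45 min each), then PI/RNase A. Flow cytometry; % BrU-positive cells.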

K562 = assay: Cytotoxicity against human K562 cells assessed as inhibition of cell growth incubated for 72 hrs by MTS assay; type: functional, cell-based; settings: K562, 72 h; how it was run: as §4
CCRF-CEM [16] = assay: Inhibition of DNA synthesis in human CCRF-CEM cells at 5 times IC50 incubated for 24 hrs by BrdU incorporation based flow cytometry; type: functional
How it was run: (§6)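 Fixed in ice-cold 70 % ethanol, DNA denatured in 2 M HCl for 30 min, neutralised with borax. Stained with anti-BrdU plus FITC secondary, then PI/RNase A for 1 h. Flow cytometry; % BrdU-positive cells.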

CCRF-CEM [17] = assay: Induction of apoptosis in human CCRF-CEM cells assessed as downregulation of caspase-3 expression at 5 times IC50 incubated for 24 hrs by Western blotting analysis; type: functional, cell-based; how it was run: as §1
CEM-DNR = assay: Cytotoxicity against human CEM-DNR cells assessed as inhibition of cell growth incubated for 72 hrs by MTS assay; type: functional, cell-based; how it was run: as §4
[18] = Metabolic stability in human liver microsomes assessed as parent compound remaining at 2 uM incubated for 60 mins in presence of NADPH by RF-MS analysis; type: ADME, Microsome; settings: read-out: Stability; how it was run: as §3
[19] = Cytotoxicity against human K562-Tax cells assessed as inhibition of cell growth incubated for 72 hrs by MTS assay; type: functional, cell-based; how it was run: as §4
A549 = assay: Cytotoxicity against human A549 cells assessed as inhibition of cell growth incubated for 72 hrs by MTS assay; type: functional, cell-based; settings: A549, 72 h; how it was run: as §4
HCT 116 TP53(-/-) = assay: Cytotoxicity against human HCT116-p53-null cells assessed as inhibition of cell growth incubated for 72 hrs by MTS assay; type: functional, cell-based; how it was run: as §4
CCRF-CEM [20] = assay: Induction of apoptosis in human CCRF-CEM cells assessed as early apoptotic cells at 5 times IC50 incubated for 24 hrs by Annexin V-FITC and PI staining based flow cytometric analysis (reference value: 2.1 %); type: functional; how it was run: as §2
CCRF-CEM [21] = assay: Induction of apoptosis in human CCRF-CEM cells assessed as viable cells at 1 times IC50 incubated for 24 hrs by Annexin V-FITC and PI staining based flow cytometric analysis (reference value: 97.4 %); type: functional; how it was run: as §2
[22] = Plasma protein binding in human assessed as fraction bound at 10 uM incubated for 4 hrs by rapid equilibrium dialysis based RF-MS analysis; type: ADME, cell-free; settings: read-out: PPB (converted); how it was run: as §3
Mitochondrial membrane [23] = assay: Induction of mitochondrial membrane potential depolarization in human CCRF-CEM cells assessed as fold increase in fluorescence intensity at 5 times IC50 incubated for 24 hrs by JC-1 staining based flow cytometry; type: cell membranes
[24] = Stability in human plasma assessed as compound remaining at 2 uM incubated for 30 mins by RF-MS analysis; type: ADME, cell-free; settings: read-out: Stability; how it was run: as §3
CCRF-CEM [25] = assay: Induction of apoptosis in human CCRF-CEM cells assessed as viable cells at 5 times IC50 incubated for 24 hrs by Annexin V-FITC and PI staining based flow cytometric analysis (reference value: 97.4 %); type: functional; how it was run: as §2
U2OS = assay: Cytotoxicity against human U2OS cells assessed as inhibition of cell growth incubated for 72 hrs by MTS assay; type: functional, cell-based; how it was run: as §4
CCRF-CEM [26] = assay: Induction of cell cycle arrest in human CCRF-CEM cells assessed as downregulation of Cyclin A expression at 5 times IC50 incubated for 24 hrs by Western blotting analysis; type: functional, cell-based; how it was run: as §1
CCRF-CEM [27] = assay: Induction of apoptosis in human CCRF-CEM cells assessed as necrotic cells at 5 times IC50 incubated for 24 hrs by Annexin V-FITC and PI staining based flow cytometric analysis (reference value: 0.4 %); type: functional; how it was run: as §2
CCRF-CEM [28] = assay: Inhibition of DNA synthesis in human CCRF-CEM cells at 1 times IC50 incubated for 24 hrs by BrdU incorporation based flow cytometry; type: functional; how it was run: as §6
[29] = Cytotoxicity against human MRC5 cells assessed as inhibition of cell growth incubated for 72 hrs by MTS assay; type: toxicity, cell-based; how it was run: as §4
CCRF-CEM [30] = assay: Inhibition of RNA synthesis in human CCRF-CEM cells at 5 times IC50 incubated for 24 hrs by BrU incorporation based flow cytometry; type: functional; how it was run: as §5
CCRF-CEM [31] = assay: Induction of apoptosis in human CCRF-CEM cells assessed as early apoptotic cells at 1 times IC50 incubated for 24 hrs by Annexin V-FITC and PI staining based flow cytometric analysis (reference value: 2.1 %); type: functional; how it was run: as §2
CCRF-CEM [32] = assay: Induction of cell cycle arrest in human CCRF-CEM cells assessed as downregulation of total STAT3 expression at 5 times IC50 incubated for 24 hrs by Western blotting analysis; type: functional, cell-based; how it was run: as §1
[33] = Metabolic stability in human liver microsomes assessed as parent compound remaining at 2 uM incubated for 30 mins in presence of NADPH by RF-MS analysis; type: ADME, Microsome; settings: read-out: Stability; how it was run: as §3
HCT-116 = assay: Cytotoxicity against human HCT-116 cells assessed as inhibition of cell growth incubated for 72 hrs by MTS assay; type: functional, cell-based; settings: HCT-116, 72 h; how it was run: as §4
CCRF-CEM [34] = assay: Cytotoxicity against human CCRF-CEM cells assessed as inhibition of cell growth incubated for 72 hrs by MTS assay; type: functional, cell-based; how it was run: as §4
CCRF-CEM [35] = assay: Induction of apoptosis in human CCRF-CEM cells assessed as downregulation of BCL-XL expression at 5 times IC50 incubated for 24 hrs by Western blotting analysis; type: functional, cell-based; how it was run: as §1

For `CC1(C)[C@@H](O)CC[C@]2(C)[C@H]3CC[C@@H]4[C@H]5[C@H](c6cc7c(c(-c8ccccc8)c6)C(=O)N(c6ccc(N)cc6)C7=O)CC[C@]5(C(=O)O)CC[C@@]4(C)[C@]3(C)CC[C@@H]12`, the Activity (CCRF-CEM [1]) was “Active”, the Activity (CCRF-CEM [2]) was “Active” and the Activity (CCRF-CEM [3]) was “Active; Slight Activity Observed”. It also gave an Activity (CCRF-CEM [4]) of 4.7%, a remaining at 2 h, 2 µM [5] of 89% and an Activity (CCRF-CEM [6]) of 2.8%. The Activity (Mitochondrial membrane [7]) was “Dose-dependent-effect”, the remaining at 1 h, 2 µM [8] was 93% and the Activity (CCRF-CEM [9]) was 0%. The Activity (CCRF-CEM [10]) was “Active”, the remaining at 0.25 h, 2 µM [11] was 106% and the IC50 at 72 h [12] was 40.6 µM. For the same compound, the remaining at 0.25 h, 2 µM [13] was 100%, the Activity (CCRF-CEM [14]) was “Active” and the “inhibition (INH)” value (CCRF-CEM [15]) was 24%. For the same compound, the IC50 (K562) was 20.9 µM, the “inhibition (INH)” value (CCRF-CEM [16]) was 13.6% and the Activity (CCRF-CEM [17]) was “Active”. For the same compound, the IC50 (CEM-DNR) was 6.29 µM, the remaining at 1 h, 2 µM [18] was 97% and the IC50 [19] was 4.34 µM. It also gave an IC50 (A549) of 21 µM, an IC50 (HCT 116 TP53(-/-)) of 17.1 µM and an Activity (CCRF-CEM [20]) of 7.8%. The Activity (CCRF-CEM [21]) was 92.4%, the fraction unbound at 4 h, 10 µM [22] was 0.37 and the fold change (FC) (Mitochondrial membrane [23]) was over 20. For the same compound, the remaining at 0.5 h, 2 µM [24] was 92%, the Activity (CCRF-CEM [25]) was 87.5% and the IC50 (U2OS) was 15.6 µM. For the same compound, the Activity (CCRF-CEM [26]) was “Active”, the Activity (CCRF-CEM [27]) was 0% and the “inhibition (INH)” value (CCRF-CEM [28]) was 30%. For the same compound, the IC50 at 72 h [29] was 19.4 µM, the “inhibition (INH)” value (CCRF-CEM [30]) was 45.4% and the Activity (CCRF-CEM [31]) was 4.8%. For the same compound, the Activity (CCRF-CEM [32]) was “Active”, the remaining at 0.5 h, 2 µM [33] was 102% and the IC50 (HCT-116) was 12 µM. The IC50 (CCRF-CEM [34]) was 4.09 µM and the Activity (CCRF-CEM [35]) was “Active”.
